Measured values from publication PMC12400138 (Molecular and Clinical Oncology, 2025).
pIC50: −log10 of the molar value. Read-outs that look alike come from different tables or passages of the source.

Assays:
C666-1 = assay: MTS assay, C666-1; format: cell-based, human
How it was run: (§1)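 Cell lines were seeded per well in 96-well plates: C666-1 at 30,000, HK1 at 10,000, NP69SV40T at 15,000 and NP460hTert at 15,000. After 2 h at 37°C in 5% CO2, test compound was added at 0.8-200 nM (rocaglates) or 0.15-20 µM (second compound). Vehicle was 0.1% DMSO final, or NaH2PO4. MTS was added after 1-3 days for 1-4 h, reading A490 minus A630. IC50 was fitted from % signal versus vehicle.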

HK1 [1] = assay: MTS assay, HK1; format: cell-based, human; details: read-out: IC50 value
How it was run: as §1

NP69SV40T = assay: MTS assay, NP69SV40T; format: cell-based, human; details: read-out: IC50 value
How it was run: as §1

NP460hTert = assay: MTS assay, NP460hTert; format: cell-based, human; details: read-out: IC50 value
How it was run: as §1

HK1 [2] = assay: Flow cytometric analysis of cell cycle progression; format: cell-based, human
How it was run: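 HK1 cells were seeded at 1.0x10^5 cells/0.5 ml/well in 12-well plates. After 2 h, test compound was added at 5 nM, 10 nM or 1 µM, alone or combined. Exposure lasted 2-3 days. Adherent and floating cells were pelleted and stained in hypotonic buffer (propidium iodide, RNase A, sodium citrate, Triton X) on ice, in the dark, for 10 min. ≥10,000 events were acquired by flow cytometry, and DNA-content histograms were modelled for cycle phases.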

HK1 [3] = assay: FITC Annexin V/PI apoptosis assay; format: cell-based, human; details: 3 days post-treatment, 1 μM
How it was run: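 HK1 cells were seeded at 1.0x10^5 cells/0.5 ml/well in 12-well plates. After ~2 h, test compound was added at 5 nM, 10 nM or 1 µM, alone or combined, for 3 days. Adherent and floating cells were stained with FITC-Annexin V and PI in binding buffer for 15 min in the dark. Samples were diluted, kept on ice and analysed by flow cytometry, acquiring 10,000 events per sample.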

[4] = system: NPC cell lines or nasopharyngeal epithelial cells; assay: MTS assay, summary over cell lines; format: cell-based; details: Homo sapiens, read-out: IC50 values
How it was run: as §1

normal bone marrow cells = details: 1 µΜ, two days; cited from earlier work
[5] = advanced hematologic malignancy patients; phase I dose-escalation; cited from earlier work
[6] = toxicity studies mostly in murine models; cited from earlier work
[7] = silvestrol 5 nM, episilvestrol 10 nM or combination with 1 µM CX-5461

SMILES: COC(=O)[C@H]1[C@@H](O)[C@@]2(O)c3c(OC)cc(O[C@@H]4O[C@@H]([C@@H](O)CO)CO[C@H]4OC)cc3O[C@@]2(c2ccc(OC)cc2)[C@@H]1c1ccccc1 [Episilvestrol, episilvestrol]
- pIC50 (C666-1; read-out: IC50 value, 1 day post-treatment): 7.25
- pIC50 (C666-1; read-out: IC50 value, 2 days post-treatment): 7.74
- pIC50 (C666-1; read-out: IC50 value, 3 days post-treatment): 8.00
- pIC50 (HK1 [1]; HK1, 1 day post-treatment): 7.22
- pIC50 (HK1 [1]; HK1, 2 days post-treatment): 7.89
- pIC50 (HK1 [1]; HK1, 3 days post-treatment): 8.00
- pIC50 (NP69SV40T; NP69SV40T, 1 day post-treatment): 7.17
- pIC50 (NP69SV40T; NP69SV40T, 2 days post-treatment): 7.72
- pIC50 (NP69SV40T; NP69SV40T, 3 days post-treatment): 8.00
- pIC50 (NP460hTert; NP460hTert, 1 day post-treatment): 7.85
- pIC50 (NP460hTert; NP460hTert, 2 days post-treatment): 7.70
- pIC50 (NP460hTert; NP460hTert, 3 days post-treatment): 8.00
- cell cycle arrest (HK1 [2]; [7]): arrested cells at G0/G1

SMILES: Cc1cnc(CNC(=O)c2c(=O)c3ccc(N4CCCN(C)CC4)nc3n3c2sc2ccccc23)cn1 [CX-5461, reference compound]
- pIC50 (HK1 [1]; Homo sapiens, HK-1, 24 h): 5.70
- pIC50 (HK1 [1]; Homo sapiens, HK-1, 48 h): 6.00
- pIC50 (NP69SV40T; Homo sapiens, 24 h): 5.22
- pIC50 (NP69SV40T; Homo sapiens, 48 h): 6.00
- pIC50 (NP460hTert; Homo sapiens, 24 h): 6.30
- pIC50 (NP460hTert; Homo sapiens, 48 h): 6.40
- cell cycle arrest (HK1 [2]; 1 µM): arrested cells at S-phase and G2/M
- % apoptosis (percentage of total apoptosis) (HK1 [3]): < 20%
- pIC50 [4]: 5.22 to 6.40
- cell death (normal bone marrow cells): minimal cell death
- tolerability [5]: well tolerated

SMILES: COC(=O)[C@H]1[C@@H](O)[C@@]2(O)c3c(OC)cc(O[C@@H]4O[C@@H]([C@H](O)CO)CO[C@H]4OC)cc3O[C@@]2(c2ccc(OC)cc2)[C@@H]1c1ccccc1 [Silvestrol, silvestrol]
- pIC50 (HK1 [1]; Homo sapiens, HK-1, 24 h): 6.88
- pIC50 (HK1 [1]; Homo sapiens, HK-1, 48 h): 8.15
- pIC50 (NP69SV40T; Homo sapiens, 24 h): 7.24
- pIC50 (NP69SV40T; Homo sapiens, 48 h): 8.10
- pIC50 (NP460hTert; Homo sapiens, 24 h): 8.05
- pIC50 (NP460hTert; Homo sapiens, 48 h): 8.05
- cell cycle arrest (HK1 [2]; [7]): arrested cells at G0/G1
- tolerability [6]: well tolerated
